{"source": "ChEMBL document CHEMBL1151472", "about": "“In vitro interactions between tacrolimus and azoles against Candida albicans determined by different methods” (2008)", "type_in_all_cases": "functional", "key": {"[1]": {"test_system": "Candida albicans", "test": "Antimicrobial activity against azole-resistant Candida albicans isolate CA10 assessed as growth at 1 ug/ml cotreated with 0.031 ug/ml calcineurin signaling inhibitor tacrolimus after 48 hrs by microdilution checkerboard technique relative to control", "set-up": "scale not given: the % may be the effect or the level left", "method_in_brief": "(§1)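 Checkerboard microdilution in RPMI 1640 (pH 7.0, 2% dextrose, 0.165 M MOPS). Azole dilutions run along columns and FK506 along rows, at 4× final concentration. Final inoculum 2.5 × 10^3 CFU/ml from Sabouraud-subcultured cells. Incubated 35°C for 48 h; OD read at 492 nm. Background from microorganism-free plates subtracted. Growth % = well OD / drug-free well OD. Triplicate on different days, values averaged.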"}, "[2]": {"test_system": "Candida albicans", "test": "Antimicrobial activity against azole-resistant Candida albicans isolate CA10 assessed as growth at 4 ug/ml co-treated with 0.031 ug/ml calcineurin signaling inhibitor tacrolimus after 48 hrs by microdilution checkboard technique relative to control", "set-up": "scale not given: the % may be the effect or the level left", "method_in_brief": "as §1"}, "[3]": {"test_system": "Candida albicans", "test": "Antimicrobial activity against azole-resistant Candida albicans isolate CA10 assessed as growth at 16 ug/ml co-treated with 0.031 ug/ml calcineurin signaling inhibitor tacrolimus after 48 hrs by microdilution checkboard technique relative to control", "set-up": "scale not given: the % may be the effect or the level left", "method_in_brief": "as §1"}, "[4]": {"test_system": "Candida albicans", "test": "Antimicrobial activity against azole-resistant Candida albicans isolate CA10 assessed as growth at 0.5 ug/ml cotreated with 0.063 ug/ml calcineurin signaling inhibitor Tacrolimus after 48 hrs by microdilution checkboard technique relative to control", "set-up": "scale not given: the % may be the effect or the level left", "method_in_brief": "(§2)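 Checkerboard microdilution in MOPS-buffered RPMI 1640 (pH 7.0, 2% dextrose). Final ranges: azole 0.125–128 μg/ml (FLC) or 0.008–8 μg/ml (ITR, VRC), tacrolimus 0.002–0.125 μg/ml; solvent 1% in single-drug wells. Inoculum 2.5 × 10^3 CFU/ml, 35°C, 48 h. Growth % = background-subtracted OD492 of each well / drug-free well. Triplicate on different days.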"}, "[5]": {"test_system": "Candida albicans", "test": "Antimicrobial activity against azole-resistant Candida albicans isolate CA10 assessed as growth at 0.125 ug/ml co-treated with 0.031 ug/ml calcineurin signaling inhibitor tacrolimus after 48 hrs by microdilution checkboard technique relative to control", "set-up": "scale not given: the % may be the effect or the level left", "method_in_brief": "as §1"}, "[6]": {"test_system": "Candida albicans", "test": "Antimicrobial activity against azole-resistant Candida albicans isolate CA10 assessed as growth at 0.25 ug/ml co-treated with 0.031 ug/ml calcineurin signaling inhibitor tacrolimus after 48 hrs by microdilution checkboard technique relative to control", "set-up": "scale not given: the % may be the effect or the level left", "method_in_brief": "as §1"}, "[7]": {"test_system": "Candida albicans", "test": "Antimicrobial activity against azole-resistant Candida albicans isolate CA10 assessed as growth at 0.125 ug/ml cotreated with 0.008 ug/ml calcineurin signaling inhibitor tacrolimus after 48 hrs by microdilution checkerboard technique relative to control", "set-up": "scale not given: the % may be the effect or the level left", "method_in_brief": "as §2"}, "[8]": {"test_system": "Candida albicans", "test": "Antimicrobial activity against azole-resistant Candida albicans isolate CA10 assessed as growth at 0.125 ug/ml cotreated with 0.002 ug/ml calcineurin signaling inhibitor Tacrolimus after 48 hrs by microdilution checkboard technique relative to control", "set-up": "scale not given: the % may be the effect or the level left", "method_in_brief": "as §2"}, "[9]": {"test_system": "Candida albicans", "test": "Antimicrobial activity against azole-resistant Candida albicans isolate CA10 assessed as growth at 1 ug/ml cotreated with 0.002 ug/ml calcineurin signaling inhibitor tacrolimus after 48 hrs by microdilution checkerboard technique relative to control", "set-up": "scale not given: the % may be the effect or the level left", "method_in_brief": "as §2"}, "[10]": {"test_system": "Candida albicans", "test": "Antimicrobial activity against azole-resistant Candida albicans isolate CA10 assessed as growth at 2 ug/ml cotreated with 0.002 ug/ml calcineurin signaling inhibitor tacrolimus after 48 hrs by microdilution checkerboard technique relative to control", "set-up": "scale not given: the % may be the effect or the level left", "method_in_brief": "as §2"}, "[11]": {"test_system": "Candida albicans", "test": "Antimicrobial activity against azole-resistant Candida albicans isolate CA10 assessed as growth at 0.5 ug/ml cotreated with 0.008 ug/ml calcineurin signaling inhibitor tacrolimus after 48 hrs by microdilution checkerboard technique relative to control", "set-up": "scale not given: the % may be the effect or the level left", "method_in_brief": "as §2"}, "[12]": {"test_system": "Candida albicans", "test": "Antimicrobial activity against azole-resistant Candida albicans isolate CA10 assessed as growth at 2 ug/ml cotreated with 0.008 ug/ml calcineurin signaling inhibitor Tacrolimus after 48 hrs by microdilution checkboard technique relative to control", "set-up": "scale not given: the % may be the effect or the level left", "method_in_brief": "as §2"}, "[13]": {"test_system": "Candida albicans", "test": "Antimicrobial activity against azole-resistant Candida albicans isolate CA10 assessed as growth at 16 ug/ml cotreated with 0.008 ug/ml calcineurin signaling inhibitor tacrolimus after 48 hrs by microdilution checkerboard technique relative to control", "set-up": "scale not given: the % may be the effect or the level left", "method_in_brief": "as §2"}, "[14]": {"test_system": "Candida albicans", "test": "Antimicrobial activity against azole-resistant Candida albicans isolate CA10 assessed as growth at 128 ug/ml cotreated with 0.008 ug/ml calcineurin signaling inhibitor Tacrolimus after 48 hrs by microdilution checkboard technique relative to control", "set-up": "scale not given: the % may be the effect or the level left", "method_in_brief": "as §2"}, "[15]": {"test_system": "Candida albicans", "test": "Antimicrobial activity against azole-resistant Candida albicans isolate CA10 assessed as growth at 2 ug/ml cotreated with 0.004 ug/ml calcineurin signaling inhibitor tacrolimus after 48 hrs by microdilution checkerboard technique relative to control", "set-up": "scale not given: the % may be the effect or the level left", "method_in_brief": "as §2"}, "[16]": {"test_system": "Candida albicans", "test": "Antimicrobial activity against azole-resistant Candida albicans isolate CA10 assessed as growth at 16 ug/ml co-treated with 0.004 ug/ml calcineurin signaling inhibitor tacrolimus after 48 hrs by microdilution checkboard technique relative to control", "set-up": "scale not given: the % may be the effect or the level left", "method_in_brief": "as §2"}, "[17]": {"test_system": "Candida albicans", "test": "Antimicrobial activity against azole-resistant Candida albicans isolate CA10 assessed as growth at 32 ug/ml co-treated with 0.004 ug/ml calcineurin signaling inhibitor tacrolimus after 48 hrs by microdilution checkboard technique relative to control", "set-up": "scale not given: the % may be the effect or the level left", "method_in_brief": "as §2"}, "[18]": {"test_system": "Candida albicans", "test": "Antimicrobial activity against azole-resistant Candida albicans isolate CA10 assessed as growth at 16 ug/ml after 48 hrs by microdilution checkerboard technique relative to control", "method_in_brief": "as §2"}, "[19]": {"test_system": "Candida albicans", "test": "Antimicrobial activity against azole-resistant Candida albicans isolate CA10 assessed as growth at 64 ug/ml after 48 hrs by microdilution checkerboard technique relative to control", "method_in_brief": "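CA10 in RPMI 1640 with 2% dextrose and 0.165 M MOPS, pH 7.0. Checkerboard used twofold dilutions, with azole alone in row H and the drug-free growth control in well H1. Final inoculum was 2.5 × 10^3 CFU/ml, incubated 35°C for 48 h, with OD read at 492 nm. Growth % = background-subtracted well OD / drug-free well OD. Run in triplicate on different days.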"}, "[20]": {"test_system": "Candida albicans", "test": "Antimicrobial activity against azole-resistant Candida albicans isolate CA10 assessed as growth at 0.008 ug/ml after 48 hrs by microdilution checkerboard technique relative to control", "method_in_brief": "as §2"}, "[21]": {"test_system": "Candida albicans", "test": "Antimicrobial activity against azole-susceptible Candida albicans isolate CA129 after 48 hrs by broth microdilution method", "details": "isolate CA129, 48 h", "method_in_brief": "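CLSI M27-A2 broth microdilution was run in RPMI 1640 (pH 7.0, 2% dextrose, 0.165 M MOPS). Inoculum was 2.5 × 10^3 CFU/ml, incubated 35°C for 48 h without shaking. Plates were read visually (0–5 scale) and at OD 492 nm. MIC80 = lowest concentration giving an 80% absorbance decrease vs drug-free control. Triplicate.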"}, "[22]": {"test_system": "Candida albicans", "test": "Antimicrobial activity against azole-resistant Candida albicans isolate CA10 assessed as growth at 0.5 ug/ml co-treated with 0.125 ug/ml calcineurin signaling inhibitor tacrolimus after 48 hrs by microdilution checkboard technique relative to control", "set-up": "scale not given: the % may be the effect or the level left", "method_in_brief": "as §2"}, "[23]": {"test_system": "Candida albicans", "test": "Antimicrobial activity against azole-resistant Candida albicans isolate CA10 assessed as growth at 1 ug/ml co-treated with 0.125 ug/ml calcineurin signaling inhibitor tacrolimus after 48 hrs by microdilution checkboard technique relative to control", "set-up": "scale not given: the % may be the effect or the level left", "method_in_brief": "as §2"}, "[24]": {"test_system": "Candida albicans", "test": "Antimicrobial activity against azole-resistant Candida albicans isolate CA10 assessed as growth at 2 ug/ml cotreated with 0.125 ug/ml calcineurin signaling inhibitor tacrolimus after 48 hrs by microdilution checkerboard technique relative to control", "set-up": "scale not given: the % may be the effect or the level left", "method_in_brief": "as §2"}}}
{"smiles": "OC(Cn1cncn1)(Cn1cncn1)c1ccc(F)cc1F", "note": "[FLUCONAZOLE]", "values": [{"measurement": "Activity", "setting": "[1]", "result": 17, "unit": "%"}, {"measurement": "Activity", "setting": "[2]", "result": 16, "unit": "%"}, {"measurement": "Activity", "setting": "[3]", "result": 15, "unit": "%"}, {"measurement": "Activity", "setting": "[4]", "result": 13, "unit": "%"}, {"measurement": "Activity", "setting": "[5]", "result": 36, "unit": "%"}, {"measurement": "Activity", "setting": "[6]", "result": 23, "unit": "%"}, {"measurement": "Activity", "setting": "[7]", "result": 60, "unit": "%"}, {"measurement": "Activity", "setting": "[8]", "result": 76, "unit": "%"}, {"measurement": "Activity", "setting": "[9]", "result": 50, "unit": "%"}, {"measurement": "Activity", "setting": "[10]", "result": 48, "unit": "%"}, {"measurement": "Activity", "setting": "[11]", "result": 34, "unit": "%"}, {"measurement": "Activity", "setting": "[12]", "result": 22, "unit": "%"}, {"measurement": "Activity", "setting": "[13]", "result": 24, "unit": "%"}, {"measurement": "Activity", "setting": "[14]", "result": 39, "unit": "%"}, {"measurement": "Activity", "setting": "[15]", "result": 32, "unit": "%"}, {"measurement": "Activity", "setting": "[16]", "result": 35, "unit": "%"}, {"measurement": "Activity", "setting": "[17]", "result": 30, "unit": "%"}, {"measurement": "Activity", "setting": "[18]", "result": 50, "unit": "%"}, {"measurement": "Activity", "setting": "[19]", "result": 48, "unit": "%"}, {"measurement": "Activity", "setting": "[20]", "result": 96, "unit": "%"}, {"measurement": "MIC", "setting": "[21]", "result": 0.5, "unit": "µg/mL"}, {"measurement": "Activity", "setting": "[22]", "result": 6, "unit": "%"}, {"measurement": "Activity", "setting": "[23]", "result": 3, "unit": "%"}, {"measurement": "Activity", "setting": "[24]", "result": 12, "unit": "%"}]}
